Reference: ChEMBL document CHEMBL1152797, “Design and synthesis of 4-methoxyphenylacetic acid esters as 15-lipoxygenase inhibitors and SAR comparative studies of them” (Bioorg Med Chem, 2009)
Activity calls are given as the source filed them. No cut-off for these calls is given here.

molecular target: not listed separately; experiment: Inhibition of 15-lipoxygenase form soybean; design: species or system Glycine max

IC50 [µM]	Structure (SMILES)
34.4	COc1ccc(CC(=O)OC(C)C)cc1
96.1	C=CCc1ccc(OC)c(OC)c1 [METHYLEUGENOL]
3.8	CCCCOC(=O)Cc1ccc(OC)cc1
145	C=C(CC)Cc1ccc(OC)cc1
32	CCOC(=O)Cc1ccc(OC)cc1
64	COc1ccc(CC(=O)OC2CCCCC2)cc1
33	CCC(=O)Cc1ccc(OC)cc1
38.7	COc1ccc(CC(=O)OC(C)(C)C)cc1
38.2	C=CCc1ccc(O)c(OC)c1 [EUGENOL]
1.9	CCCCCOC(=O)Cc1ccc(OC)cc1
11.6	CCCOC(=O)Cc1ccc(OC)cc1
137	C=C(C)Cc1ccc(OC)cc1
56.2	COC(=O)Cc1ccc(OC)cc1
88.1	COc1ccc(CC(=O)OCC(C)C)cc1
56.5	COc1ccc(CC(=O)OC2CCCC2)cc1
35.7	CCC(C)OC(=O)Cc1ccc(OC)cc1 (centres undefined)
35	CCCCCCOC(=O)Cc1ccc(OC)cc1

Structure (SMILES)	IC50 [µM]
C=CCc1ccc(OC)cc1 [ESTRAGOLE]	64.1

molecular target: not listed separately; experiment: Inhibition of human recombinant 15-lipoxygenase a
Outline: (§1)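 Human recombinant 15-LO (a or b), expressed in E. coli, at 10 µg/mL final in 50 mM Tris–HCl, pH 7.2. Linoleic acid substrate at 134 µM final, 20 ± 1 °C, compounds in DMSO (1% final). Absorbance read at 234 nm over 60–120 s against an inhibitor-plus-substrate blank. Triplicates, at least six controls; IC50 interpolated linearly near 50% activity.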

IC50 [µM]	Structure (SMILES)
56.7	CCOC(=O)Cc1ccc(OC)cc1
30.9	CCCCCOC(=O)Cc1ccc(OC)cc1

molecular target: not listed separately; experiment: Inhibition of human recombinant 15-lipoxygenase b; outline: as §1

IC50 [µM]	Structure (SMILES)
63.2	CCOC(=O)Cc1ccc(OC)cc1
11.7	CCCCCOC(=O)Cc1ccc(OC)cc1

test system: Glycine max; experiment: Inhibition of 15-lipoxygenase form soybean at 200 uM

Activity	Structure (SMILES)
inactive	COc1ccc2c(c1)CCC(=O)C2
inactive	C=C1CCc2cc(OC)ccc2C1
